The values that follow come from PubChem BioAssay.

Assay [1] in a line: inhibitors of TNFa-induced NFkB p65 translocation, primary screen, imaging, HUVEC, MLSMR starter and 10KST1 sets (AID 438;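 active means inhibition above 20% together with a positive visual image hit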;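 further: compound added about 3h40 before a 20 min TNFalpha stimulation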;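 on inhibition: signal is the nuclear over cytoplasmic p65 intensity ratio per well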). As to conditions: HUVEC TNFa-induced p65 nuclear translocation; cell count: measured here: nuclei count (cytotoxicity indicator), at 2.08 µM; inhibition: at 2 µM, stronger effect = higher value, 0% TNFa-plus-vehicle, 100% no-TNFa wells.
Assay [2] is described as follows: inhibitors of mutant huntingtin aggregation, primary screen, imaging, exon1htt(103Q)mCFP cells, high-content imaging (AID 483;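 active means visual image review flags a hit and inhibition of aggregation exceeds 20%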;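 further: compound exposure lasted 3 days before fixation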;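 on nuclei count: percent of the per-plate median nuclei count of sample wells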). As to conditions: exon1htt(103Q)mCFP cell line, aggregate imaging, at 2 µM; inhibition of aggregation: stronger effect = higher value; nuclei count: measured here: cell count, toxicity.
The nature of assay [3]: inhibitors of E-selectin induction by TNFa, primary screen, imaging, HUVEC, immunofluorescence, MLSMR starter and 10KST1 sets (AID 487;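 active means visually confirmed hit in the image check and inhibition above 20%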;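 on inhibition: signal is fraction of cell area covered by stained E-selectin grains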;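 on nuclei count: 100% = median nuclei count of all wells on the same plate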). As to conditions: HUVEC TNFalpha-induced E-selectin immunofluorescence imaging, at 2 µM; inhibition: stronger effect = higher value; nuclei count: measured here: cell number, toxicity.
Assay [4] addresses Voltage-gated potassium channel subunit beta-2 (Rattus norvegicus) (UniProt P62483). As to the kind of experiment: KvBeta enzyme negative modulators, primary screen, biochemical, NADPH fluorescence (AID 622).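 Further: slope of raw intensity against log time taken from 70 to 1610 s.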 To be noted: recombinant KvBeta, 4-cyanobenzaldehyde reduction, at 10 µM, stronger effect = higher value.
For assay [5] the target is unchanged. As to the kind of experiment: KvBeta positive modulators, primary screen, biochemical, NADPH fluorescence (AID 623;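 active means NADPH fluorescence slope more negative than the mean of all samples by about 3 SD, 99.7% confidence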;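 further: fluorescence intensity change per second fitted from 20 to 320 s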). As to conditions: Recombinant KvBeta, NADPH fluorescence decrease slope, 10 min; at 10 µM; stronger effect = lower value.
Assay [6] concerns the target Muscarinic acetylcholine receptor M4 (Homo sapiens) (UniProt P08173). As to the kind of experiment: compounds altering M4/GIRK thallium flux, either direction, primary screen, M4 allosteric agonist project, cell-based, HEK293 M4/GIRK, BTC-AM (AID 625;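 active means fluorescence slope after compound addition differing from the mean of all tested samples at 99.7% confidence, mostly higher but some lower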;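 further: thallium influx through GIRK channels coupled to M4 in HEK293 cells with BTC-AM dye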). As to conditions: at 10 µM, actives lie on both sides. The method in brief: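 Material – HEK293 cells with M4 receptor and GIRK channels · Buffer or medium – pH 7.3 thallium assay buffer · Doses – one dose, 10 µM final · Timing – cells overnight at 37 °C, BTC-AM loading 1 h, reads 2 min total · Measured by – kinetic fluorescence with BTC-AM dye · Controls – carbachol and DMSO controls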

The nature of assay [7]: inhibitors of Sendai virus-induced IRF3 signaling, primary screen, TLR/RLR signaling modifier project, cell-based, Sendai virus stimulus, luciferase, 10K MLSCN set (AID 602276;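 active means inhibition at or above 50% at 10 µM; inactive means inhibition below 50%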;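 further: firefly luciferase from ISG56 promoter only with Renilla not read in this screen; 0% = Sendai virus plus DMSO and 100% = medium plus DMSO without virus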). To be noted: HEK293 RL24 IRF3 luciferase reporter, at 10 µM, stronger effect = higher value.
Assay [8] can be described thus: inhibitors of poly I:C-induced TLR3 signaling, primary screen, cell-based, poly I:C stimulus, luciferase, 10K MLSCN set (AID 602277;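 active means inhibition of the reporter signal at or above 50%; inactive means inhibition below 50%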). As to conditions: HEK293-TLR3 RL24 IRF3 luciferase reporter, at 10 µM, stronger effect = higher value.

Active and inactive are the calls of the source.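 How the source made its calls, unless noted: active means fluorescence slope higher than the sample average by over 3 SD (cut at about -0.22 in these data, passing the limit was not always enough); inactive means the rest.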

Sequence of Voltage-gated potassium channel subunit beta-2 (Rattus norvegicus) (P62483 whole entry, looked up): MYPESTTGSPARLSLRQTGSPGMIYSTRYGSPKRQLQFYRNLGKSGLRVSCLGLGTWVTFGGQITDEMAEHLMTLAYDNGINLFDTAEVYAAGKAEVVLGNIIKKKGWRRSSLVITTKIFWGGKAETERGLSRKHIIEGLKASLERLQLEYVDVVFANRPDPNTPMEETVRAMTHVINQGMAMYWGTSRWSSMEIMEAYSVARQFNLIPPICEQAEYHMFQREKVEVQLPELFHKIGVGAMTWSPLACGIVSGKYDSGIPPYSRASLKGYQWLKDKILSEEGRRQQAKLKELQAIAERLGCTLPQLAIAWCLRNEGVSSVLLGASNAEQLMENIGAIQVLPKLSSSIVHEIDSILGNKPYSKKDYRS
Sequence of Muscarinic acetylcholine receptor M4 (Homo sapiens) (P08173 whole entry, looked up): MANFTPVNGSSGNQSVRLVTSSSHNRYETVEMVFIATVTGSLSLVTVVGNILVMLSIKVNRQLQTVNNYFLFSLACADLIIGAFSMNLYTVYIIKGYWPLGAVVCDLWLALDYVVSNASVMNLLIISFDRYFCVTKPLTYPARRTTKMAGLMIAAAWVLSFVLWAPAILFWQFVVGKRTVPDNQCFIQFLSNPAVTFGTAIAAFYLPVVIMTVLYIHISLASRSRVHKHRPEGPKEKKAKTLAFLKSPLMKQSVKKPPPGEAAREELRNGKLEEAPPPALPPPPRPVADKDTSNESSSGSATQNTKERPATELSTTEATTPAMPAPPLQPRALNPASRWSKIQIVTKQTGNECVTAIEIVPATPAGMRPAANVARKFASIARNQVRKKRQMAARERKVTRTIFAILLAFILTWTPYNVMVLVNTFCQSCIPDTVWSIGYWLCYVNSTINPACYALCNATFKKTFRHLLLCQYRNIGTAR

Take `Cc1nn(-c2ccccc2)c2c1C(c1c(C)[nH]c(C#N)c1C)C(C#N)=C(N)O2` (stereo not given): the cell count in assay [1] amounted to 565. The inhibition in assay [1] is -13.4% (inactive); in assay [3] it was 15.4% (inactive); in assay [7] it was 8.98% (inactive); in assay [8], 13% (inactive). Further, the inhibition of aggregation in assay [2] was 9.2% (inactive). Besides, the nuclei count in assay [2] came out at 86%; in assay [3] it was 101%. For the same compound, the results for the fluorescence slope in assay [4] and in assay [6] were -0.391 (inactive) and 0.00623 (inactive), respectively. Besides, the NADPH fluorescence slope in assay [5] was 8.5e-05 (inactive).

As for `CS(=O)(=O)c1ccc2nc(NC(=O)CCC(=O)c3cccs3)sc2c1`, the cell count in assay [1] was 517. In addition, the inhibition in assay [1] was 2.6% (inactive); in assay [3] it was -87.7% (inactive); in assay [7], 14.5% (inactive); in assay [8], 4.68% (inactive). Also, in assay [2], the inhibition of aggregation was -3.8% (inactive). Further, the nuclei count was found to be 105% in assay [2] and 95.8% in assay [3]. Also, the fluorescence slope is -0.594 (inactive) in assay [4] and 0.00448 (inactive) in assay [6]. Further, in assay [5], the NADPH fluorescence slope is 1.3e-06 (inactive).

For the compound `CC(C)CCn1c(N)c(S(=O)(=O)c2cccs2)c2nc3ccccc3nc21`, the cell count in assay [1] is 652. Moreover, the inhibition in assay [1] was 2% (inactive); in assay [3], -67.7% (inactive); in assay [7], 8.07% (inactive); in assay [8], -1.32% (inactive). Moreover, in assay [2], the inhibition of aggregation was 0% (inactive). Moreover, the figures for the nuclei count in assay [2] and in assay [3] were 105% and 124%, respectively. The fluorescence slope in assay [4] was -0.398 (inactive); in assay [6], 0.00628 (inactive). Moreover, the NADPH fluorescence slope in assay [5] is 1.8e-05 (inactive).

As to `CCOCCCNC(=O)C1CCC(=O)N1CCc1ccccc1` (stereo not given), the cell count in assay [1] is 237. In addition, the inhibition in assay [1] is 2.7% (inactive); in assay [3], -20% (inactive); in assay [7], 5.67% (inactive); in assay [8] it was 12.9% (inactive). In assay [2], the inhibition of aggregation was 1.1% (inactive). Further, the nuclei count turned out to be 92.5% in assay [2] and 95.1% in assay [3]. Further, the fluorescence slope in assay [4] was -0.568 (inactive); in assay [6] it was 0.00522 (inactive). Also, in assay [5], the NADPH fluorescence slope is -6.9e-06 (inactive).

On to `COc1cccc(Nc2nc(=O)[nH]nc2C)c1`, for which the cell count in assay [1] worked out at 372. The inhibition in assay [1] was -0.7% (inactive); in assay [3], -23.9% (inactive); in assay [7] it was 16.9% (inactive); in assay [8], 22.7% (inactive). The inhibition of aggregation in assay [2] was -14.2% (inactive). Besides, the nuclei count in assay [2] was 106%; in assay [3] it was 103%. Besides, the fluorescence slope is -0.572 (inactive) in assay [4] and 0.00575 (inactive) in assay [6]. For the same compound, in assay [5], the NADPH fluorescence slope is -4.1e-05 (inactive).

In the case of `COCCCNS(=O)(=O)c1ccc2c(c1)CCN2C(C)=O`, the cell count in assay [1] came to 416. Moreover, the inhibition in assay [1] is 0.3% (inactive); in assay [3] it was -31.6% (inactive); in assay [7], 15.1% (inactive); in assay [8], 15% (inactive). Moreover, the inhibition of aggregation in assay [2] was -9.3% (inactive). For the same compound, the results for the nuclei count in assay [2] and in assay [3] were 125% and 139%, respectively. For the same compound, the fluorescence slope in assay [4] is -0.578 (inactive); in assay [6], 0.00611 (inactive). Besides, the NADPH fluorescence slope in assay [5] was 1.1e-05 (inactive).

As to `CCN(Cc1cc2cc(OC)ccc2[nH]c1=O)C(=O)Cc1ccc(OC)cc1`, the cell count in assay [1] was found to be 369. Also, the inhibition in assay [1] is 1.8% (inactive); in assay [3] it was -57.8% (inactive); in assay [7], 11.4% (inactive); in assay [8], 5.34% (inactive). Also, the inhibition of aggregation in assay [2] is -11.9% (inactive). Besides, the figures for the nuclei count in assay [2] and in assay [3] were 114% and 124%, respectively. Besides, the fluorescence slope in assay [4] is -0.549 (inactive); in assay [6], 0.00319 (inactive). The NADPH fluorescence slope in assay [5] is -9.8e-05 (inactive).

As to `CCOc1ccc(C(=O)Nc2cc(C)on2)cc1OCC`, the cell count in assay [1] was 372. Moreover, the inhibition is -2.3% (inactive) in assay [1], -61.3% (inactive) in assay [3], 11.5% (inactive) in assay [7] and 7.31% (inactive) in assay [8]. The inhibition of aggregation in assay [2] was -2.8% (inactive). In addition, the results for the nuclei count in assay [2] and in assay [3] were 110% and 108%, respectively. Moreover, the results for the fluorescence slope in assay [4] and in assay [6] were -0.437 (inactive) and 0.00551 (inactive), respectively. Besides, in assay [5], the NADPH fluorescence slope is -5.8e-05 (inactive).

Regarding `COCCN(C(=O)Cn1nnc2ccccc21)C(C(=O)NC1CCCC1)c1cc(OC)ccc1OC` (stereo not given), in assay [1], the cell count amounted to 323. For the same compound, the inhibition was 9% (inactive) in assay [1], -246% (inactive) in assay [3], 2.22% (inactive) in assay [7] and 8.36% (inactive) in assay [8]. The inhibition of aggregation in assay [2] is 7.8% (inactive). In addition, the nuclei count stood at 105% in assay [2] and 112% in assay [3]. The fluorescence slope in assay [4] is -0.491 (inactive); in assay [6], 0.00575 (inactive). The NADPH fluorescence slope in assay [5] was 0.0001 (inactive).

As to `O=S(=O)(Cc1ccc(Cl)cc1)Nc1ccc2c(c1)OCO2`, the cell count in assay [1] came to 291. For the same compound, the inhibition in assay [1] was -12.5% (inactive); in assay [3], -35.3% (inactive); in assay [7], 7.86% (inactive); in assay [8] it was 9.38% (inactive). Moreover, the inhibition of aggregation in assay [2] is 10.4% (inactive). Moreover, the nuclei count in assay [2] turned out to be 99.4%; in assay [3] it was 123%. Moreover, the fluorescence slope in assay [4] is -0.454 (inactive); in assay [6], 0.00401 (inactive). For the same compound, in assay [5], the NADPH fluorescence slope was -5.8e-05 (inactive).
